For one test, the system named is RKO/E6. In words: Induction of apoptosis in RKO/E6 cells. Type of test: functional, cell-based. To be noted: Homo sapiens. The method, boiled down: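 RKO/E6 cells are RKO cells expressing HPV16 E6 protein, which inactivates endogenous p53. They are used to test p53 dependence of the apoptotic response.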
Test [1] concerns RKO. In words: Cell cycle arrest in RKO cells by accumulation at G1 phase. Type of test: functional, Homo sapiens.
In another test the test system is RPE. In words: Induction of p21WAF1/CIP1 level in RPE cells. The conditions noted are these: Homo sapiens. In kind it is functional, cell-based. Summed up:
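Primary human retinal pigment epithelial (RPE) cells were exposed to each compound at 1–20 µM for 24 h. Whole-cell extracts were resolved by SDS 12% polyacrylamide gel electrophoresis and read out by Western blotting.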

The subject of test [2] is RKO. As to the kind of experiment: Stabilization of p53 level in RKO cells. Type of test: functional, cell-based. To be noted: Homo sapiens.
Test [3] has as its system RKO. In words: Induction of apoptosis in RKO cells. Type of test: functional, cell-based. To be noted: Homo sapiens.
The test system of test [4] is RKO. As to the kind of experiment: Cell cycle arrest in RKO cells by accumulation at G2/M phase. Type of test: functional, cell-based. The conditions noted are these: Homo sapiens.
In test [5] the test system is RKO. In words: Cell cycle arrest in RKO cells by accumulation at G2 phase. Type of test: functional, cell-based. The conditions noted are these: Homo sapiens.

The source made the active and inactive calls. The calls are words filed in the database; no cut-off is given here.

Consider 7 compounds from ChEMBL document CHEMBL1144520, “Synthesis of 5-deazaflavin derivatives and their activation of p53 in cells” (2007).

Consider `O=c1nc2n(-c3cccc(Cl)c3)c3ccc([N+](=O)[O-])cc3cc-2c(=O)[nH]1`, for which, in the test on RKO/E6, the result was inactive. This compound displayed an Activity with RKO [1] of 75%. The result in the test on RPE and with RKO [2] was Active.
In the case of `Cc1ccc(-n2c3nc(=O)[nH]c(=O)c-3cc3c(C(F)(F)F)cccc32)cc1`, the result with RKO/E6, with RKO [3], in the test with RPE and in the test on RKO [2] was inactive. The same compound showed an Activity with RKO [1] of 62%.
Take `Cc1ccc(-n2c3nc(=O)[nH]c(=O)c-3cc3c(Cl)cccc32)cc1`: the result in the test on RKO/E6 was inactive. The Activity with RKO [1] is recorded as 73%. In addition, the outcome in the test with RPE and with RKO [2] was Active.
Take `O=c1nc2n(-c3ccc(Cl)cc3)c3cccc(Cl)c3cc-2c(=O)[nH]1`: the result with RKO/E6 was inactive. The outcome with RKO [1] (Homo sapiens), with RPE and with RKO [2] was Active.
On to `O=c1nc2n(-c3ccc(Cl)cc3)c3ccc(C(F)(F)F)cc3cc-2c(=O)[nH]1`, for which the result in the test with RKO/E6, in the test on RKO [3], in the test on RPE and in the test with RKO [2] was inactive.
As for `O=c1nc2n(-c3ccccc3Cl)c3ccc([N+](=O)[O-])cc3cc-2c(=O)[nH]1`, the result in the test with RKO/E6, in the test with RKO [4], in the test with RKO [5], with RPE and with RKO [2] was Active.
Regarding `O=c1nc2n(-c3ccccc3Cl)c3cccc(Cl)c3cc-2c(=O)[nH]1`, the result with RKO/E6, in the test on RKO [4], with RKO [5] and with RKO [2] was Active.
